From ChEMBL document CHEMBL4422662, “Chemical Control of Mammalian Circadian Behavior through Dual Inhibition of Casein Kinase Iα and δ” (J Med Chem, 2019)
Active and inactive are the calls of the source. The rule behind the calls is not given here.

Tests used:
[1] = biological target: T1, Casein kinase I isoform alpha/delta (Homo sapiens) (UniProt P48730+P48729); experiment: Inhibition of CK1alpha/CK1delta in human U2OS cells co-expressing Bmal1-dLuc assessed as modulation circadian clock by measuring drug level causing 5 hrs circadian period lengthening measured every 100 mins by luminescence assay; assay type: cell-based
In short: (§1)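 Bmal1-dLuc U2OS cells seeded at 2000 per well and grown 2 days in DMEM/10% FBS. Explant medium with 1 mM luciferin, 10 mM HEPES and 2% B27 (pH 7.2) added, with compounds at 8 μM to 1 nM (3-fold dilutions, final 0.7% DMSO). Luminescence read every 100 min. Period obtained by curve fitting, excluding the first 20 h. Value is the concentration giving the stated lengthening; mean of at least two independent determinations.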

[2] = biological target: T1, Casein kinase I isoform alpha/delta (Homo sapiens); experiment: Inhibition of CK1alpha/CK1delta in human U2OS cells co-expressing Bmal1-dLuc assessed as modulation circadian clock by measuring drug level causing 1 hr circadian period lengthening measured every 100 mins by luminescence assay; assay type: cell-based; in short: as §1
[3] = biological target: T2, Casein kinase I isoform alpha (Homo sapiens, UniProt P48729); experiment: Inhibition of recombinant full length human GST-tagged CK1apha expressed in baculovirus at 5 uM using peptide as substrate after 3 hrs by kinase-glo luminescent assay
Target sequence in this assay (P48729 2-337 limits assumed): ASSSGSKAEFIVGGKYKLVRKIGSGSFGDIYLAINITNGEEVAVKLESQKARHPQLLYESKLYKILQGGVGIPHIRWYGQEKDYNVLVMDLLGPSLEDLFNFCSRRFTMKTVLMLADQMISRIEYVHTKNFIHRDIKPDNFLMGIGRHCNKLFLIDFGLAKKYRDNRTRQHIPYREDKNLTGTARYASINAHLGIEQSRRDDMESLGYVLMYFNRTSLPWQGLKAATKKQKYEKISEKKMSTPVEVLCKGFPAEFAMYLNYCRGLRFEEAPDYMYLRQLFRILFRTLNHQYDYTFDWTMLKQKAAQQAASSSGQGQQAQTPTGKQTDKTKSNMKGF

[4] = biological target: T2, Casein kinase I isoform alpha; experiment: Inhibition of recombinant full length human GST-tagged CK1apha expressed in baculovirus using peptide as substrate after 3 hrs by kinase-glo luminescent assay
In short: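 Reaction held 1 ng/μL CKIα and 50 μM CKI peptide substrate in CKI buffer (40 mM Tris, 10 mM MgCl2, 0.5 mM DTT, 0.1 mg/mL BSA, pH 7.5). Final 5% DMSO from compound. Started with ATP (final 5 μM). Ran 3 h at 30 °C, then Kinase-Glo reagent added and luminescence recorded.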
Target sequence in this assay (P48729 whole entry, canonical isoform): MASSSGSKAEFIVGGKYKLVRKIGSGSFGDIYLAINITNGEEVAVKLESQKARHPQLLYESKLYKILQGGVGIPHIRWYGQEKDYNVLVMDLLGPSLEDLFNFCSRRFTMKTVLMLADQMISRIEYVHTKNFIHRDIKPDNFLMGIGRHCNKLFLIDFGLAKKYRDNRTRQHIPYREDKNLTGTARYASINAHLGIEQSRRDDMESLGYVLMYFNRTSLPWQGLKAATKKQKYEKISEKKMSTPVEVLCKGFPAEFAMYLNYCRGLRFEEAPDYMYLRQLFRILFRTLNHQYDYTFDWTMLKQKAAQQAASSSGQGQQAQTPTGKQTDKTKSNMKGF

[5] = biological target: T3, Mitogen-activated protein kinase 1 (Homo sapiens, UniProt P28482); experiment: Inhibition of N-terminal GST-tagged recombinant full-length human MAPK1 expressed in Escherichia coli at 5 uM using MBP as substrate after 3 hrs by kinase-glo luminescent assay relative to control
CDK7/Cyclin H/MNAT1 = CDK7/Cyclin H/MNAT1 (Homo sapiens, UniProt P50613); experiment: Inhibition of recombinant full length C-terminal human His-tagged CDK7/cyclin H/N-terminal MAT1 expressed in baculovirus expression system using Cdk7/9 peptide as substrate after 3 hrs by kinase-glo luminescent assay relative to control
In short: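 CDK7 used at 5 ng/μL with 100 μM Cdk7/9 peptide substrate in CKI buffer (40 mM Tris, 10 mM MgCl2, 0.5 mM DTT, 0.1 mg/mL BSA, pH 7.5). ATP start at final 5 μM, 30 °C for 3 h, Kinase-Glo luminescence read-out.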

Mus musculus [6] = experiment: Modulation of circadian rhythms in C57BL/6J mouse assessed as lengthening of time period of circadian behavior at 5 mM administered via infusion using osmotic pump by passive infrared sensor analysis; assay type: functional
In short: (§2)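 Male C57BL/6J mice, 8 weeks old, entrained to 12 h light:12 h dark and then released into constant darkness. Drug infused continuously into the lateral ventricle by osmotic mini-pump via a stereotaxic cannula (0.2 mm anterior, 1.4 mm lateral, 2.2 mm deep). Artificial cerebrospinal fluid infusion served as control, with buffer infusion afterwards. Movement recorded each minute by passive infrared sensor to derive period.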

[7] = biological target: T4, Cyclin-dependent kinase 2 (Homo sapiens, UniProt P24941); experiment: Inhibition of CDK2 (unknown origin) at 5 uM after 3 hrs by kinase-glo luminescent assay relative to control
[8] = biological target: T5, Casein kinase I isoform delta (Homo sapiens, UniProt P48730); experiment: Inhibition of recombinant N-terminal human GST-tagged CK1delta (1 to 294 residues) expressed in Escherichia coli using RKKKAEpSVASLTSQCSYSS peptide as substrate after 3 hrs by kinase-glo luminescent assay relative to control
In short: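 CKI buffer: 40 mM Tris, 10 mM MgCl2, 0.5 mM DTT, 0.1 mg/mL BSA, pH 7.5. Compound added first (final 5% DMSO), then ATP to a final 5 μM. Incubated 30 °C for 3 h; remaining ATP read by Kinase-Glo luminescence.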
Target sequence in this assay (P48730 whole entry, the tested form may be a part, canonical isoform): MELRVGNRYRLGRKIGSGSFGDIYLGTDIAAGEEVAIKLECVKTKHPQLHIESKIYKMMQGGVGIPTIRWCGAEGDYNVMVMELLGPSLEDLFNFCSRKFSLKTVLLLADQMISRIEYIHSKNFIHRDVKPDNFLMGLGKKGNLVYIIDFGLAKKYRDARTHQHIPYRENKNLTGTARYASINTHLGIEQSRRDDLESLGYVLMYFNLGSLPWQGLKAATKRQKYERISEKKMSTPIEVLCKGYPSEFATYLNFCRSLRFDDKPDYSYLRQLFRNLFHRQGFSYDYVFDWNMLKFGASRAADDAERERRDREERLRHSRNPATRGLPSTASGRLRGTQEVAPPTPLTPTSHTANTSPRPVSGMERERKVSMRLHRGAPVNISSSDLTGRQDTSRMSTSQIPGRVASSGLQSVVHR

[9] = biological target: T5, Casein kinase I isoform delta; experiment: Inhibition of recombinant N-terminal human GST-tagged CK1delta (1 to 294 residues) expressed in Escherichia coli at 5 uM using RKKKAEpSVASLTSQCSYSS peptide as substrate after 3 hrs by kinase-glo luminescent assay relative to control
Target sequence in this assay (P48730 whole entry, looked up, the tested form may be a part, canonical isoform): as the sequence (P48730 whole entry, the tested form may be a part, canonical isoform) above

Mus musculus [10] = experiment: Modulation of circadian rhythms in C57BL/6J mouse assessed as lengthening of time period of circadian behavior at 1 mM administered via infusion using osmotic pump by passive infrared sensor analysis; assay type: functional; in short: as §2
[11] = biological target: CDK7/Cyclin H/MNAT1 (Homo sapiens) (UniProt P51946+P50613+P51948); experiment: Inhibition of recombinant full length C-terminal human His-tagged CDK7/cyclin H/N-terminal MAT1 expressed in baculovirus expression system at 5 uM using Cdk7/9 peptide as substrate after 3 hrs by kinase-glo luminescent assay relative to control
[12] = biological target: T4, Cyclin-dependent kinase 2; experiment: Inhibition of CDK2 (unknown origin) after 3 hrs by kinase-glo luminescent assay relative to control
[13] = biological target: T3, Mitogen-activated protein kinase 1; experiment: Inhibition of N-terminal GST-tagged recombinant full-length human MAPK1 expressed in Escherichia coli using MBP1 as substrate after 3 hrs by kinase-glo luminescent assay relative to control
In short: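 MAPK1 assayed as ERK2 at 1.5 ng/μL with 0.8 μg/μL MBP. ERK buffer: 50 mM Tris, 10 mM MgCl2, 0.5 mM DTT, 1 mM EGTA, pH 7.5. Compound at final 5% DMSO, then ATP (final 5 μM). Incubated 3 h at 30 °C; Kinase-Glo luminescence.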

Mus musculus [14] = experiment: Modulation of circadian rhythms in C57BL/6J mouse assessed as lengthening of time period of circadian behavior at 15 mM administered via infusion using osmotic pump by passive infrared sensor analysis; assay type: functional; in short: as §2
Mus musculus [15] = experiment: Modulation of circadian rhythms in C57BL/6J mouse assessed as lengthening of time period of circadian behavior at 3 mM administered via infusion using osmotic pump by passive infrared sensor analysis; assay type: functional; in short: as §2
[16] = biological target: Cyclin-dependent kinase 6 (Homo sapiens) (UniProt Q00534); experiment: Inhibition of CDK6 (unknown origin) at 5 uM relative to control
[17] = biological target: Dual specificity protein kinase CLK2 (Homo sapiens) (UniProt P49760); experiment: Inhibition of CLK2 (unknown origin) at 5 uM relative to control
[18] = biological target: SRSF protein kinase 1 (Homo sapiens) (UniProt Q96SB4); experiment: Inhibition of SRPK1 (unknown origin) at 5 uM relative to control
[19] = biological target: T6, Casein kinase I isoform alpha-like (Homo sapiens) (UniProt Q8N752); experiment: Inhibition of CK1alpha-like protein (unknown origin) at 5 uM relative to control
T6 sequence (whole entry): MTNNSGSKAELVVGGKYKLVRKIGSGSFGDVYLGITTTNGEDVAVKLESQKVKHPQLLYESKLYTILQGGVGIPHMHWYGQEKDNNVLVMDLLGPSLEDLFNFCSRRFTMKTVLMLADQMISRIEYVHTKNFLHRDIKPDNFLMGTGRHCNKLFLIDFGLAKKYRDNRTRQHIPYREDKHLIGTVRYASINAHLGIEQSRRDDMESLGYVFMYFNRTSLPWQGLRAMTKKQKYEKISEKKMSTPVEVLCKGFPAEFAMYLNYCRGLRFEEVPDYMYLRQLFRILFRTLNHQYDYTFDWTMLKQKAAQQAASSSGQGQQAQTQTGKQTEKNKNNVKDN

[20] = biological target: T5, Casein kinase I isoform delta; experiment: Inhibition of CK1delta (unknown origin) at 5 uM relative to control
Target sequence in this assay (P48730 whole entry, looked up, the tested form may be a part, canonical isoform): as the sequence (P48730 whole entry, the tested form may be a part, canonical isoform) above

Mus musculus [21] = experiment: Reversible modulation of circadian rhythms in C57BL/6J mouse assessed as lengthening of time period of circadian behavior at 5 mM administered via infusion using osmotic pump followed buffer infusion by passive infrared sensor analysis; assay type: functional, organism-based; in short: as §2
[22] = biological target: T2, Casein kinase I isoform alpha; experiment: Inhibition of CK1apha (unknown origin) at 5 uM relative to control
Target sequence in this assay (P48729 2-337 limits assumed): as the sequence (P48729 2-337 limits assumed) above

[23] = biological target: SRSF protein kinase 2 (Homo sapiens) (UniProt P78362); experiment: Inhibition of SRPK2 (unknown origin) at 5 uM relative to control
[24] = biological target: Casein kinase I isoform epsilon (Homo sapiens) (UniProt P49674); experiment: Inhibition of CK1epsilon (unknown origin) at 5 uM relative to control
[25] = biological target: Cyclin-dependent kinase 7 (Homo sapiens) (UniProt P50613); experiment: Inhibition of CDK7 (unknown origin) at 5 uM relative to control
Sequence of Cyclin-dependent kinase 7 (Homo sapiens) (P50613 whole entry): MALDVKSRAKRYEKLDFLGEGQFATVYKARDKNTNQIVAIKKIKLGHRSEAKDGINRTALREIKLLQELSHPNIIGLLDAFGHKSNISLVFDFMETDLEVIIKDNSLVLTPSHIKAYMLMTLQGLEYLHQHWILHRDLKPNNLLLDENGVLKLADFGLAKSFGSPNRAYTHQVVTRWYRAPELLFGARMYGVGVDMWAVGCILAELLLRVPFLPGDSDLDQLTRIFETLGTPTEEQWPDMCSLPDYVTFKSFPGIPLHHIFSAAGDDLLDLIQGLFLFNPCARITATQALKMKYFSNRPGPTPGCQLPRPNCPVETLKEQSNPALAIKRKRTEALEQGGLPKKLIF

T1 sequence (P48729 whole entry, looked up, canonical isoform): as the sequence (P48729 whole entry, canonical isoform) above
T1 sequence (P48730 whole entry, looked up, canonical isoform): as the sequence (P48730 whole entry, the tested form may be a part, canonical isoform) above
T3 sequence (P28482 whole entry): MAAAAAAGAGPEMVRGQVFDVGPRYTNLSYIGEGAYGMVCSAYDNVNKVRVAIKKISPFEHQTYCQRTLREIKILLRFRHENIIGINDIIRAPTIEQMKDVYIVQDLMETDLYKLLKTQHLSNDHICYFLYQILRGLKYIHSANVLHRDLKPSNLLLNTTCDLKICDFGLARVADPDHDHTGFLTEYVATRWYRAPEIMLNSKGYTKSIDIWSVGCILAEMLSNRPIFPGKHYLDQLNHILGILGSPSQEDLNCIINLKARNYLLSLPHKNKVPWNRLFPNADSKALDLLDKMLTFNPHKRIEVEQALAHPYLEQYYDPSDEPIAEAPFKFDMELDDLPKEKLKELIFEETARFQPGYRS
Sequence of CDK7/Cyclin H/MNAT1 (P51946 whole entry): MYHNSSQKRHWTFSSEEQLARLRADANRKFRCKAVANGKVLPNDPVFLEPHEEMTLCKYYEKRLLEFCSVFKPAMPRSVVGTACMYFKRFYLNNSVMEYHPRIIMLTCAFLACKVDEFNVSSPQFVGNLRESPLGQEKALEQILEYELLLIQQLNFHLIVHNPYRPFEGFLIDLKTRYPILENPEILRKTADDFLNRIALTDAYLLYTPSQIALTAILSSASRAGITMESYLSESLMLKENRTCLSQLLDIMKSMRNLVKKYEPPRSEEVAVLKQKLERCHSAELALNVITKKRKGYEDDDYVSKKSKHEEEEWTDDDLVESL
Sequence of CDK7/Cyclin H/MNAT1 (P50613 whole entry): as the sequence (P50613 whole entry) above
Sequence of CDK7/Cyclin H/MNAT1 (P51948 whole entry, further chain): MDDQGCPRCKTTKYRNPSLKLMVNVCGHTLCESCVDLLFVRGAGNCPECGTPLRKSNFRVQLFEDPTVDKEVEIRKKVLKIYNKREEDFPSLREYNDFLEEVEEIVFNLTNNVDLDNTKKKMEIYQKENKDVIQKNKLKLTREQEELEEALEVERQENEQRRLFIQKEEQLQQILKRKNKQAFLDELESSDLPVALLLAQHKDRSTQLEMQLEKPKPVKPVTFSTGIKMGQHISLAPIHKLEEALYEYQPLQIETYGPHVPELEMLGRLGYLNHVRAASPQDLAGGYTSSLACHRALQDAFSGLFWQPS
Sequence of Casein kinase I isoform epsilon (Homo sapiens) (P49674 whole entry, looked up, canonical isoform): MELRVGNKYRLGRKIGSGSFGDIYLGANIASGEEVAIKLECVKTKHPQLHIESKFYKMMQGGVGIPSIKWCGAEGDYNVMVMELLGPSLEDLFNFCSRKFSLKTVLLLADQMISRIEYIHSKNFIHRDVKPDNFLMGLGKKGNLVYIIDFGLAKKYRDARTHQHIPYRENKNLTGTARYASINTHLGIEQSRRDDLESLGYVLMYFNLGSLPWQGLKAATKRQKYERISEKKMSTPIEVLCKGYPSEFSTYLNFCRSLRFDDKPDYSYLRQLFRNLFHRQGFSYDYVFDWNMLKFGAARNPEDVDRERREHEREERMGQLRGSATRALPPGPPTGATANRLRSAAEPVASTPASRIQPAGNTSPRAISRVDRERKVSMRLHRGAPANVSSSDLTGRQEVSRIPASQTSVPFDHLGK
Sequence of Cyclin-dependent kinase 6 (Homo sapiens) (Q00534 whole entry): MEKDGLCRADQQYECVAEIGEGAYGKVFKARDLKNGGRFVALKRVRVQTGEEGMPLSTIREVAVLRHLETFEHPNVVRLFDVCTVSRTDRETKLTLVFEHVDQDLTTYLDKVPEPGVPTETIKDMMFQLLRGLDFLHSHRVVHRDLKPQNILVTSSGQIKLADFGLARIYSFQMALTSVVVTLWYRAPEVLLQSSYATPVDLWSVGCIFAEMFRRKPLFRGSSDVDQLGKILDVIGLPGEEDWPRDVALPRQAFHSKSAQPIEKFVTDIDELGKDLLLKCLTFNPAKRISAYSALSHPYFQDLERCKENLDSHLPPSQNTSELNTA

Row | SMILES | EC [1] | EC [2] | also measured
1 | CCCCOc1nc(NCc2cccc(C(F)(F)F)c2)c2ncn(C(C)C)c2n1 | 23.4 µM | 6.39 µM | 
2 | CC(C)Oc1nc(NCc2cccc(C(F)(F)F)c2)c2ncn(C(C)C)c2n1 | 2.75 µM | 0.39 µM | 
3 | CC(C)n1cnc2c(NCc3cccc(C(F)(F)F)c3)nc(NCCN3CCOCC3)nc21 | 9.33 µM | 1.65 µM | 
4 | CC(C)n1cnc2c(NCc3cccc(C(F)(F)F)c3)nc(N3CCCN(C)CC3)nc21 | 5.8 µM | 0.68 µM | 
5 | CC[C@H](CO)Nc1nc(NCc2cccc(C(F)(F)F)c2)c2ncn(C(C)C)c2n1 | 3.76 µM | 0.38 µM | 
6 | CC(C)n1cnc2c(NCc3cccc(C(F)(F)F)c3)nc(NCc3ccccc3)nc21 | inactive | inactive | 
7 | COc1nc(NCc2cccc(C(F)(F)F)c2)c2ncn(C(C)C)c2n1 | 2.39 µM | 0.32 µM | 
8 | COCC1CCCN1c1nc(NCc2cccc(C(F)(F)F)c2)c2ncn(C(C)C)c2n1 (centres undefined) | inactive | inactive | 
9 | CC[C@H](CO)Nc1nc(NCc2ccccc2)c2ncn(C(C)C)c2n1 | 9 µM | 0.96 µM | 
10 | CC(C)n1cnc2c(NCc3cccc(C(F)(F)F)c3)nc(NC3CC3)nc21 | 3.04 µM | 1.62 µM | 
11 | CC(C)n1cnc2c(NCc3cccc(C(F)(F)F)c3)nc(N3CCC(O)CC3)nc21 | 10.4 µM | 1.98 µM | 
12 | CC(C1CC1)n1cnc2c(NCc3cccc(C(F)(F)F)c3)ncnc21 (centres undefined) | 0.9 µM | 0.09 µM | 
13 | CC(C1CC1)n1cnc2c(N(C)Cc3cccc(C(F)(F)F)c3)nc(NCCN(C)C)nc21 (centres undefined) | inactive | inactive | 
14 | CC(=O)N1CCN(c2nc(NCc3cccc(C(F)(F)F)c3)c3ncn(C(C)C)c3n2)CC1 | 5.7 µM | 1.03 µM | 
15 | CC(C)n1cnc2c(NCc3cccc(C(F)(F)F)c3)nc(NCCN(C)C)nc21 | 0.9 µM | 0.09 µM | 
16 | CC(C)n1cnc2c(NCc3cccc(C(F)(F)F)c3)ncnc21 | 3.4 µM | 0.39 µM | inhibition [3]: > 30%; IC50 [4]: 12 µM; inhibition [5]: > 30%; IC50 (CDK7/Cyclin H/MNAT1): 32 µM; Time (Mus musculus [6]): 0.1 h; inhibition [7]: > 30%; IC50 [8]: 12 µM; inhibition [9]: > 30%; Time (Mus musculus [10]): 0.05 h; inhibition [11]: > 30%; IC50 [12]: 13 µM; IC50 [13]: 59 µM; Time (Mus musculus [14]): 0.15 h; Time (Mus musculus [15]): 0.1 h
17 | CC(C)n1cnc2c(NCc3cccc(C(F)(F)F)c3)nc(N3CCN(C)CC3)nc21 | 3.66 µM | 0.9 µM | 
18 | CC(C)n1cnc2c(NCc3cccc(C(F)(F)F)c3)nc(NCCN)nc21 | 5.23 µM | 0.58 µM | 
19 | CC(C1CC1)n1cnc2c(OCc3cccc(C(F)(F)F)c3)nc(NCCN(C)C)nc21 (centres undefined) | inactive | inactive | 
20 | CC(C1CC1)n1cnc2c(NCc3cccc(C(F)(F)F)c3)nc(NCCN(C)C)nc21 (centres undefined) | 0.32 µM | 0.022 µM | inhibition [16]: > 50%; inhibition [3]: Active; inhibition [17]: Active; IC50 [4]: 1.8 µM; IC50 (CDK7/Cyclin H/MNAT1): 2.4 µM; inhibition [18]: Active; inhibition [19]: > 50%; inhibition [20]: > 50%; Activity (Mus musculus [21]): Active; Time (Mus musculus [6]): 0.15 h; IC50 [8]: 3.6 µM; inhibition [9]: Active; inhibition [22]: > 50%; inhibition [23]: Active; inhibition [11]: Active; IC50 [12]: 37 µM; inhibition [24]: > 50%; IC50 [13]: 850 µM; inhibition [25]: > 50%; Time (Mus musculus [14]): 0.15 h
